High-throughput results: PubChem BioAssay, several laboratories
Compounds with a hit are over-represented: about 7.2% of the library has one in this group of screens.
D1 mod = allosterically modulates the human D1 dopamine receptor | P21728 | HEK293 D1, CRE-luciferase, dopamine EC30 potentiation; actives deviate in either direction | B-score at 10 µM | 58,000 tested, 5.9% active | AID 641;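 active = luminescence count or its row- and column-corrected plate score outside the 99.7% band of the plate's sample wells, on either side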
Target sequence (P21728 whole entry, looked up): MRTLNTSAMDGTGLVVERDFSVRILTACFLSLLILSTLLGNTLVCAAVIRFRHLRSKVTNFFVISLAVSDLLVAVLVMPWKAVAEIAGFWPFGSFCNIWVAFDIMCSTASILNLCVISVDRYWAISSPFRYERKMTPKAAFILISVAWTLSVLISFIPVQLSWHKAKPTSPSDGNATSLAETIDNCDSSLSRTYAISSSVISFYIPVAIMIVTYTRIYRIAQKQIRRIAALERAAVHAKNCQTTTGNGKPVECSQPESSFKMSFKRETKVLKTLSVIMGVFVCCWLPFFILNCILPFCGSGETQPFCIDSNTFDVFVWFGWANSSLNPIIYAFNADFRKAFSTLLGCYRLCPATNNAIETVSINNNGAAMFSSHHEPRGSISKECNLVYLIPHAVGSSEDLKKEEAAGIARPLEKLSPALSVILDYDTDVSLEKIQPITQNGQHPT
HEK293 NFkB inh = inhibitors of the PMA/ionomycin-induced NF-kB reporter in HEK293 cells. 62,000 tested, 0.21% active. HEK-293 NF-kB luciferase reporter, luminescence. AID 465. inhibition, % at 3 µM;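 active = inhibition above the mean of all tested compounds plus 3 SD, cut at about 40% in these data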;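 also: 0% = stimulated DMSO wells and 100% = 10 µM reference inhibitor 5653914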
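System – HEK-293 cells with stable firefly luciferase reporter driven by four HIV NF-kB elements · Doses – one dose, 3 µM · Schedule – 1 h compound pre-incubation, 16 h PMA/ionomycin at 37 °C · Technique – luminescence from luciferase substrate reagent · Measure – percent inhibition normalized per plate to DMSO and reference-inhibitor controls · Replicates – tested once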
BAP1 inh = inhibitors of human BAP1 deubiquitinase | Q92560 | recombinant BAP1, Ub-AMC hydrolysis fluorescence kinetic; active compounds read low | calls only at 20 µM | 72,000 tested, 0.48% active;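 active = activity remaining at or below 50% of control, provided the compound also passes the data quality filters; inactive = the rest, including low values that fail the filters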;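 also: 100% = DMSO wells rate and 0% = substrate alone blank rate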
M1 antagonist = blocks the rat M1 muscarinic receptor response to acetylcholine; P08482; CHO-M1 cells, Fluo-4 calcium, ACh EC80 antagonist mode; active compounds read low; B-score at 10 µM; 64,000 tested, 3.4% active; AID 628;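 active = calcium fluorescence response, raw or row-and-column corrected B-score, differing from the plate sample mean either way at a set confidence level, mostly lower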
M1 agonist = activates the M1 muscarinic receptor. CHO-M1 cells, Fluo-4 calcium fluorescence, agonist mode; active compounds read high. B-score at 10 µM. 64,000 tested, 3% active. AID 626;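 active = fluorescence rise, raw or as B-score row- and column-corrected plate score, outside the 99.7% band of its plate's samples, either direction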
DAT uptake mod = human DAT dopamine uptake with cocaine, either direction. Q01959. LLC-PK1 hDAT cells, [14C]-dopamine uptake with cocaine IC80; actives deviate in either direction. B-score at 10 µM. 110,000 tested, 1.3% active;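 active = Z score or B-score, a plate-position-corrected score, falls beyond the plate's 99.7% confidence bounds, in either direction; inactive = both scores lie inside the 99.7% bounds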;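 also: scored against the spread of the other compound wells on the same plate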
M1 antag confirm = confirmation of rat M1 muscarinic receptor antagonists. shares compounds with M1 antagonist. CHO-M1 cells, Fluo-4 calcium, ACh EC80 antagonism; active compounds read low. calcium response (max-min fluorescence) at 10 µM. 1,700 tested, 43% active. AID 677;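 active = calcium response below the same-plate mean of wells given acetylcholine alone at its 80%-effect dose, minus 3 SD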;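 also: raw fluorescence intensity difference in arbitrary instrument units and not normalized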
mGluR4 antag = selectivity test for M1 antagonists: human mGluR4 receptor. fluorescence response (max-min) at 10 µM. CHO-mGluR4 calcium flux, Fluo-4 fluorescence, glutamate EC80; active compounds read low. shares compounds with M1 antagonist. AID 678. 1,700 tested, 0.9% active;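 active = fluorescence response below the plate's average for near-maximal glutamate wells, less 3 SD of those wells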;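 also: raw unnormalized fluorescence span taken in the window right after glutamate addition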
* = called active by the depositor.

Screening Cc1ccc(C2=NN(C(=O)CCC(=O)O)C(c3ccc(Br)cc3)C2)cc1 (centres undefined) returned BAP1 inh inactive.
`CCN(CC)c1ccc(NC(=O)c2ccc(Br)o2)cc1` gave D1 mod -3.5, HEK293 NFkB inh -50, BAP1 inh inactive and DAT uptake mod 0.4.
`CCc1ccc(C(=O)N2CCN(c3ccc(F)cc3)CC2)s1` gave D1 mod -0.74, HEK293 NFkB inh -2, BAP1 inh inactive, M1 antagonist -6.5*, M1 agonist -1.4, DAT uptake mod 2*, M1 antag confirm 507* and mGluR4 antag 229.
Screening COc1ccc2cc3cc(C(=O)NCCN4CCN(Cc5ccccc5)CC4)oc3nc2c1 returned D1 mod -0.056, HEK293 NFkB inh 11, M1 antagonist -2.2*, M1 agonist 1, DAT uptake mod 0.99, M1 antag confirm 486* and mGluR4 antag 254.
`O=C(OCc1nnc(-c2ccccc2)o1)c1ccco1` gave D1 mod -0.097, HEK293 NFkB inh 3, BAP1 inh inactive, M1 antagonist -0.0037, M1 agonist -0.032 and DAT uptake mod 0.0028.
For Clc1ccc(C2Oc3ccccc3C3CC(c4ccccc4)=NN32)cc1 (centres undefined) the results were BAP1 inh inactive.
For O=C(NCCN1CCCCCC1)c1ccc(CS(=O)(=O)c2ccc(Br)cc2)o1 the results were D1 mod -0.063, HEK293 NFkB inh 10, BAP1 inh inactive, M1 antagonist -3*, M1 agonist -1.2, DAT uptake mod 0.24, M1 antag confirm 470* and mGluR4 antag 240.
Screening CN(C(=O)c1cc2sccc2n1C)C1CCCCC1 returned D1 mod -1.7, HEK293 NFkB inh 24, BAP1 inh inactive, M1 antagonist -3.2*, M1 agonist 0.75, DAT uptake mod -0.64, M1 antag confirm 628 and mGluR4 antag 236.
For CCOC(=O)CNC(=O)CSc1nc(NCc2ccccc2)nc(N(C)C)n1 the results were D1 mod -0.85, HEK293 NFkB inh 10, BAP1 inh inactive, M1 antagonist -1.8*, M1 agonist 0.48, DAT uptake mod 1.4, M1 antag confirm 683 and mGluR4 antag 254.
`O=C(Nc1nnc(CCS(=O)(=O)c2ccc(Cl)cc2)s1)c1cccs1` gave BAP1 inh inactive.
For CCn1c(CSc2ncccn2)nnc1SCC(=O)N1CCc2ccccc21 the results were D1 mod 0.9, HEK293 NFkB inh 10, BAP1 inh inactive, M1 antagonist -5.4*, M1 agonist -0.95, M1 antag confirm 474 and mGluR4 antag 225.
Screening Cc1nn(C)c(C)c1S(=O)(=O)Nc1ccc2c(c1)OCO2 returned D1 mod -1, HEK293 NFkB inh 19, BAP1 inh inactive, M1 antagonist -5.9*, M1 agonist 0.21, DAT uptake mod -0.077, M1 antag confirm 559 and mGluR4 antag 203.
For Cc1nc2cc(CO)ccc2n1C the results were D1 mod -0.58, HEK293 NFkB inh 14, BAP1 inh inactive, M1 antagonist -5.1*, M1 agonist -0.085, DAT uptake mod 1, M1 antag confirm 670 and mGluR4 antag 262.
Screening N=c1c2c(-c3ccccc3)c(-c3ccccc3)n(Cc3ccco3)c2ncn1CCN1CCOCC1 returned D1 mod 0.78, HEK293 NFkB inh -5, BAP1 inh inactive, M1 antagonist -7.2*, M1 agonist -1.1, DAT uptake mod 2.9, M1 antag confirm 360* and mGluR4 antag 252.
For O=C1CSC(c2cn(-c3ccccc3)nc2-c2cc3ccccc3oc2=O)N1Cc1ccccc1 (centres undefined) the results were DAT uptake mod -1.3.
CN(C)S(=O)(=O)N(Cc1ccc(Br)cc1)c1ccccc1 was read as D1 mod 0.11, HEK293 NFkB inh -6, BAP1 inh inactive, M1 antagonist -2.2*, M1 agonist 0, DAT uptake mod -0.48, M1 antag confirm 506 and mGluR4 antag 240.
Screening O=S(=O)(Nc1ccc2c(c1)OCCO2)c1cccc2nsnc12 returned D1 mod -1.5, HEK293 NFkB inh 25, BAP1 inh inactive, M1 antagonist -2.7*, M1 agonist 1.1, DAT uptake mod 1.3, M1 antag confirm 362* and mGluR4 antag 225.
Screening CCC(C)(C)n1nnnc1C(c1cc2cc(OC)ccc2[nH]c1=O)N1CCc2ccccc21 (centres undefined) returned D1 mod 0.065, HEK293 NFkB inh 25, BAP1 inh inactive, M1 antagonist -16*, M1 agonist 0.23, DAT uptake mod 0.45, M1 antag confirm 486 and mGluR4 antag 198.
Screening Cc1sc2ncnc(NCC(c3ccco3)N(C)C)c2c1C (centres undefined) returned D1 mod 0.022, HEK293 NFkB inh 19, BAP1 inh inactive, M1 antagonist -21*, M1 agonist -0.81, DAT uptake mod -1.3, M1 antag confirm 582 and mGluR4 antag 245.
For Cc1cc(C(C)(C)C)cc(C)c1CC1=NCCN1 the results were D1 mod -0.17, BAP1 inh inactive, M1 antagonist -8.4*, M1 agonist -0.012, DAT uptake mod -0.52, M1 antag confirm 412* and mGluR4 antag 244.
O=C(CN1C(=O)c2ccccc2C1=O)Nc1ccc(Br)c(C(=O)c2ccccc2Cl)c1 was read as BAP1 inh inactive.
Cc1ccc(-c2cc(NC(=O)CSc3n[nH]c(N)n3)n(-c3ccccc3)n2)cc1 was read as DAT uptake mod -0.14.
Cc1cc(C(=O)CSc2nnc(NCc3ccccc3)s2)c(C)n1C was read as D1 mod 0.13, HEK293 NFkB inh 13, BAP1 inh inactive, M1 antagonist -3.5*, M1 agonist -0.38, DAT uptake mod 1.1, M1 antag confirm 488 and mGluR4 antag 249.
For COc1cc(Br)c(C=Nc2c(C)n(C)n(-c3ccccc3)c2=O)cc1OC the results were BAP1 inh inactive.
Screening O=C(CN1CCN(Cc2ccc3c(c2)OCO3)CC1)N1CCc2[nH]c3ccc(F)cc3c2C1 returned D1 mod -1.8, HEK293 NFkB inh 14, BAP1 inh inactive, M1 antagonist -3.8*, M1 agonist -0.93, DAT uptake mod 1.3, M1 antag confirm 477 and mGluR4 antag 210.
